This is an account of results in ChEMBL document CHEMBL1143000, “Application of the phosphoramidate ProTide approach to 4'-azidouridine confers sub-micromolar potency versus hepatitis C virus on an inactive nucleoside” (J Med Chem, 2007).

Data set [1] in a line: Cytotoxicity against in 2209-23 cells by WST assay. The data set is classed as cell-based. The note with it: human. Put shortly:
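Cell viability read by WST assay in 2209-23 replicon cells (Huh-7 derived, stably carrying a genotype 1b bicistronic HCV replicon). CC50 is the concentration that reduces cell viability by 50%.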

A further data set has as its system Hepatitis C virus. As to the kind of experiment: Inhibition of HCV RNA replication in 2209-23 cells transfected with bicistronic HCV replicon. In kind it is functional, Hepacivirus hominis. Put shortly: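 Huh-7-derived 2209-23 cells stably carry a bicistronic genotype 1b HCV replicon with a renilla luciferase reporter. Replication is read as luciferase signal. EC50 is the concentration that reduces HCV replication by 50%.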
A general note: A replicon is a self-replicating genome or part of one, used to study replication in cells.

A short description of data set [2]: Inhibition of HCV NS5B570-Con1 RNA polymerase. More on the design: species or system Hepacivirus hominis. Put shortly: (§1)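 Recombinant HCV genotype 1b NS5B truncated at residue 570, from strain Con1 or strain BK. RNA synthesis was run primer-independently on HCV genome-derived cIRES RNA template. Read-out was incorporation of radiolabeled UMP into acid-insoluble RNA product.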

A short description of data set [3]: Inhibition of HCV NS5B570n-BK RNA polymerase. More on the design: species or system Hepacivirus hominis. In outline:
as §1

As a reminder, the CC50 is the concentration at which the toxic effect on the cells reaches its halfway point. A low value points to greater toxicity to the cells. A word on the EC50: it is the concentration needed to bring the measured effect to its halfway point. Read a high EC50 as lower potency in that assay. As to `CCOC(=O)CCNP(=O)(OC[C@@]1(N=[N+]=[N-])O[C@@H](n2ccc(=O)[nH]c2=O)[C@@H](O)[C@H]1O)Oc1ccccc1` (some centres not stated), in data set [1], the half-maximal cytotoxic concentration (CC50) is above 100 µM. In the data set on Hepatitis C virus (Hepatitis C virus), this compound yielded an EC50 above 100000 nM.
The compound `CCC(C)OC(=O)[C@H](C)NP(=O)(OC[C@@]1(N=[N+]=[N-])O[C@@H](n2ccc(=O)[nH]c2=O)[C@@H](O)[C@H]1O)Oc1ccccc1` (some centres not stated) registered a CC50 in data set [1] above 100 µM. Moreover, the EC50 in the data set with Hepatitis C virus (Hepatitis C virus) turned out to be 630 nM.
A word on the IC50: it is the concentration at which inhibition is half-maximal. For the compound `[N-]=[N+]=N[C@]1(COP(=O)(O)OP(=O)(O)OP(=O)(O)O)O[C@@H](n2ccc(=O)[nH]c2=O)[C@@H](O)[C@H]1O`, the values for the half-maximal inhibitory concentration (IC50) in data set [2] and in data set [3] were 220 nM and 230 nM, respectively.
Regarding `C[C@H](NP(=O)(OC[C@@]1(N=[N+]=[N-])O[C@@H](n2ccc(=O)[nH]c2=O)[C@@H](O)[C@H]1O)Oc1ccccc1)C(=O)OCc1ccccc1` (some centres not stated), the CC50 in data set [1] is above 100 µM. The compound further yielded an EC50 in the data set on Hepatitis C virus (Hepatitis C virus) of 610 nM.
In turn, `CC(C)[C@H](NP(=O)(OC[C@@]1(N=[N+]=[N-])O[C@@H](n2ccc(=O)[nH]c2=O)[C@@H](O)[C@H]1O)Oc1ccccc1)C(=O)OCc1ccccc1` (some centres not stated) gave a CC50 in data set [1] above 100 µM. In the data set with Hepatitis C virus (Hepatitis C virus), the EC50 was below 100000 nM.
The matching figures for `[N-]=[N+]=N[C@]1(COP(=O)(N[C@@H](Cc2ccccc2)C(=O)OCc2ccccc2)Oc2ccccc2)O[C@@H](n2ccc(=O)[nH]c2=O)[C@@H](O)[C@H]1O` (some centres not stated): above 100 µM and below 100000 nM.
As to `[N-]=[N+]=N[C@]1(COP(=O)(O)OP(=O)(O)OP(=O)(O)O)O[C@@H](n2ccc(N)nc2=O)[C@@H](O)[C@H]1O`, the IC50 was found to be 320 nM in data set [2] and 290 nM in data set [3].
Compound `CCCCOC(=O)[C@H](C)NP(=O)(OC[C@@]1(N=[N+]=[N-])O[C@@H](n2ccc(=O)[nH]c2=O)[C@@H](O)[C@H]1O)Oc1ccccc1` (some centres not stated) had a CC50 in data set [1] above 100 µM. The same compound yielded an EC50 in the data set on Hepatitis C virus (Hepatitis C virus) of 1200 nM.
For `CC(C)OC(=O)[C@H](C)NP(=O)(OC[C@@]1(N=[N+]=[N-])O[C@@H](n2ccc(=O)[nH]c2=O)[C@@H](O)[C@H]1O)Oc1ccccc1` (some centres not stated) the same measures were above 100 µM and 770 nM.
In data set [1], `CCOC(=O)[C@H](C)NP(=O)(OC[C@@]1(N=[N+]=[N-])O[C@@H](n2ccc(=O)[nH]c2=O)[C@@H](O)[C@H]1O)Oc1ccccc1` (some centres not stated) registered a CC50 above 100 µM. Further, the 50% effective concentration (EC50) in the data set on Hepatitis C virus (Hepatitis C virus) was determined as 1300 nM.
As to `C[C@H](NP(=O)(OC[C@@]1(N=[N+]=[N-])O[C@@H](n2ccc(=O)[nH]c2=O)[C@@H](O)[C@H]1O)Oc1cccc2ccccc12)C(=O)OCc1ccccc1` (some centres not stated) [listing 1 of 3 here], a half-maximal effect in the data set with Hepatitis C virus (EC50) was put at 220 nM. In other words, the sub-micromolar range.
For `CCOC(=O)C1(NP(=O)(OC[C@@]2(N=[N+]=[N-])O[C@@H](n3ccc(=O)[nH]c3=O)[C@@H](O)[C@H]2O)Oc2ccccc2)CCCC1` (some centres not stated), in data set [1], the CC50 is above 100 µM. The compound further returned an EC50 in the data set with Hepatitis C virus (Hepatitis C virus) above 100000 nM.
The matching figures for `CCOC(=O)[C@H](Cc1ccccc1)NP(=O)(OC[C@@]1(N=[N+]=[N-])O[C@@H](n2ccc(=O)[nH]c2=O)[C@@H](O)[C@H]1O)Oc1ccccc1` (some centres not stated): above 100 µM and 1370 nM.
Take `[N-]=[N+]=N[C@]1(COP(=O)(NCC(=O)OCc2ccccc2)Oc2ccccc2)O[C@@H](n2ccc(=O)[nH]c2=O)[C@@H](O)[C@H]1O` (some centres not stated): in data set [1], the CC50 was above 100 µM. Further, the EC50 in the data set with Hepatitis C virus (Hepatitis C virus) is 1600 nM.
`CCOC(=O)C(C)(C)NP(=O)(OC[C@@]1(N=[N+]=[N-])O[C@@H](n2ccc(=O)[nH]c2=O)[C@@H](O)[C@H]1O)Oc1ccccc1` (some centres not stated) came in with a CC50 in data set [1] above 100 µM. In the data set with Hepatitis C virus (Hepatitis C virus), this compound displayed an EC50 of 10300 nM.
In data set [1], `CCOC(=O)[C@H](CC(C)C)NP(=O)(OC[C@@]1(N=[N+]=[N-])O[C@@H](n2ccc(=O)[nH]c2=O)[C@@H](O)[C@H]1O)Oc1ccccc1` (some centres not stated) displayed a CC50 above 100 µM. This compound showed an EC50 with Hepatitis C virus (Hepatitis C virus) of 2300 nM.
With `C[C@H](NP(=O)(OC[C@@]1(N=[N+]=[N-])O[C@@H](n2ccc(=O)[nH]c2=O)[C@@H](O)[C@H]1O)Oc1ccccc1)C(=O)OC(C)(C)C` (some centres not stated), the CC50 in data set [1] was above 100 µM. Moreover, the EC50 in the data set with Hepatitis C virus (Hepatitis C virus) came out at 5100 nM.
For `COC(=O)[C@H](C)NP(=O)(OC[C@@]1(N=[N+]=[N-])O[C@@H](n2ccc(=O)[nH]c2=O)[C@@H](O)[C@H]1O)Oc1ccccc1` (some centres not stated) the same measures were above 100 µM and 3100 nM.
The matching figures for `C[C@H](NP(=O)(OC[C@@]1(N=[N+]=[N-])O[C@@H](n2ccc(=O)[nH]c2=O)[C@@H](O)[C@H]1O)Oc1cccc2ccccc12)C(=O)OCc1ccccc1` (some centres not stated) [listing 2 of 3 here]: above 100 µM and 430 nM.
The matching figures for `CCOC(=O)CN(C)P(=O)(OC[C@@]1(N=[N+]=[N-])O[C@@H](n2ccc(=O)[nH]c2=O)[C@@H](O)[C@H]1O)Oc1ccccc1` (some centres not stated): above 100 µM and above 100000 nM.
On to `CC(C)(NP(=O)(OC[C@@]1(N=[N+]=[N-])O[C@@H](n2ccc(=O)[nH]c2=O)[C@@H](O)[C@H]1O)Oc1ccccc1)C(=O)OCc1ccccc1` (some centres not stated), for which the CC50 in data set [1] is above 100 µM. Besides, the EC50 in the data set on Hepatitis C virus (Hepatitis C virus) turned out to be 3400 nM.
The compound `[N-]=[N+]=N[C@]1(COP(=O)(NC2(C(=O)OCc3ccccc3)CCCC2)Oc2ccccc2)O[C@@H](n2ccc(=O)[nH]c2=O)[C@@H](O)[C@H]1O` (some centres not stated) had a half-maximal cytotoxic concentration (CC50) in data set [1] above 100 µM. The compound further showed an EC50 in the data set on Hepatitis C virus (Hepatitis C virus) below 100000 nM.
For `C[C@@H](NP(=O)(OC[C@@]1(N=[N+]=[N-])O[C@@H](n2ccc(=O)[nH]c2=O)[C@@H](O)[C@H]1O)Oc1ccccc1)C(=O)OCc1ccccc1` (some centres not stated) the same measures were above 100 µM and 1200 nM.
Compound `CCOC(=O)[C@H](CCSC)NP(=O)(OC[C@@]1(N=[N+]=[N-])O[C@@H](n2ccc(=O)[nH]c2=O)[C@@H](O)[C@H]1O)Oc1ccccc1` (some centres not stated) returned a CC50 in data set [1] above 100 µM. This compound also displayed an EC50 with Hepatitis C virus (Hepatitis C virus) of 14000 nM.
In data set [1], `[N-]=[N+]=N[C@]1(CO)O[C@@H](n2ccc(=O)[nH]c2=O)[C@@H](O)[C@H]1O` registered a CC50 above 100 µM. The compound also showed an EC50 in the data set with Hepatitis C virus (Hepatitis C virus) above 100000 nM.
On to `C[C@H](NP(=O)(OC[C@@]1(N=[N+]=[N-])O[C@@H](n2ccc(=O)[nH]c2=O)[C@@H](O)[C@H]1O)Oc1cccc2ccccc12)C(=O)OCc1ccccc1` (some centres not stated) [listing 3 of 3 here], for which the half-maximal effective concentration (EC50) with Hepatitis C virus came to 390 nM.
In data set [1], `CCOC(=O)[C@@H]1CCCN1P(=O)(OC[C@@]1(N=[N+]=[N-])O[C@@H](n2ccc(=O)[nH]c2=O)[C@@H](O)[C@H]1O)Oc1ccccc1` (some centres not stated) registered a CC50 above 100 µM. The EC50 in the data set on Hepatitis C virus (Hepatitis C virus) turned out to be 6000 nM.
